From ChEMBL document CHEMBL4428026, “Discovery of New Monocarbonyl Ligustrazine-Curcumin Hybrids for Intervention of Drug-Sensitive and Drug-Resistant Lung Cancer” (J Med Chem, 2016)
The source made the active and inactive calls. No cut-off for these calls is given here.

Columns and labels:
A549/CDDP [1] = test: Antiproliferative activity against human A549/CDDP cells after 72 hrs by MTT assay; format: functional, cell-based
Method in brief: (§1)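 Cells (A549, A549/DDP, SPC-A-1, LTEP-G-2, non-tumor bronchial epithelial HBE) were exposed in triplicate to vehicle or compound for 72 h. MTT (5 mg/mL in PBS) was then added for 4 h, formazan was dissolved in DMSO, and absorbance was read at 570 nm. IC50 values were derived from viability.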

A549 [2] = test: Antiproliferative activity against human A549 cells after 72 hrs by MTT assay; format: functional, cell-based; conditions: A549, 72 h; method in brief: as §1
[3] = Antiproliferative activity against human LTEP-G2 cells after 72 hrs by MTT assay; format: functional, cell-based; method in brief: as §1
[4] = Antiproliferative activity against human SPC-A1 cells after 72 hrs by MTT assay; format: functional, cell-based; conditions: SPCA1, 72 h; method in brief: as §1
[5] = Cytotoxicity against NHBE cells after 72 hrs by MTT assay; format: cell-based; conditions: Homo sapiens; method in brief: as §1
Thioredoxin reductase [6] = target: T1, Thioredoxin reductase (Homo sapiens, UniProt Q16881+Q9NNW7+Q86VQ6); test: Inhibition of thioredoxin reductase in human A549/CDDP cells by DTNB dye based microplate spectrophotometry; format: cell-based
Method in brief: (§2)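 A549 or A549/DDP cells were treated with varying compound concentrations for 24 h, then harvested, homogenized and centrifuged. Protein (50 µg) was reacted in triplicate with NADPH and DTNB in TE buffer at 37 °C for 1 h, and TNB was read at 412 nm. Activity was taken from a purified-TrxR standard curve, and IC50 was derived.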

Thioredoxin reductase [7] = target: T1, Thioredoxin reductase; test: Inhibition of thioredoxin reductase in human A549 cells by DTNB dye based microplate spectrophotometry; format: cell-based; method in brief: as §2
Thioredoxin reductase [8] = target: T1, Thioredoxin reductase; test: Inhibition of thioredoxin reductase (unknown origin) after 2 hrs by DTNB dye based microplate spectrophotometry; format: protein assay
Method in brief: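 NADPH-reduced TrxR (0.16 µM) was preincubated in triplicate with vehicle DMSO (0.1%, v/v) or varying compound concentrations for 2 h. It was then reacted with 2 mM DTNB and 200 µM NADPH for 3 min, and absorbance was read at 412 nm. IC50 was derived.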

[9] = target: ATP-dependent translocase ABCB1 (Homo sapiens, UniProt P08183); test: Inhibition of P-gp ATPase activity in human A549/CDDP cells at 200 uM by luminescence assay (reference value: 706683 +/- 23554 RLU); format: cell-based
A549 [10] = test: Induction of apoptosis in human A549 cells at 2.1 to 4.2 uM after 24 hrs by annexin V-FITC/propidium iodide staining-based flow cytometry; format: functional, cell-based
Method in brief: (§3)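 Cells were seeded at 1 × 10^5/well and treated 24 h with DMSO (1%) or compound. They were then washed in PBS, stained with FITC-Annexin V and propidium iodide, and apoptotic fractions were quantified by flow cytometry.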

A549/CDDP [11] = test: Induction of apoptosis in human A549/CDDP cells at 0.6 to 1.2 uM after 24 hrs by annexin V-FITC/propidium iodide staining-based flow cytometry; format: functional, cell-based; method in brief: as §3

Chain of ATP-dependent translocase ABCB1 (P08183 whole entry): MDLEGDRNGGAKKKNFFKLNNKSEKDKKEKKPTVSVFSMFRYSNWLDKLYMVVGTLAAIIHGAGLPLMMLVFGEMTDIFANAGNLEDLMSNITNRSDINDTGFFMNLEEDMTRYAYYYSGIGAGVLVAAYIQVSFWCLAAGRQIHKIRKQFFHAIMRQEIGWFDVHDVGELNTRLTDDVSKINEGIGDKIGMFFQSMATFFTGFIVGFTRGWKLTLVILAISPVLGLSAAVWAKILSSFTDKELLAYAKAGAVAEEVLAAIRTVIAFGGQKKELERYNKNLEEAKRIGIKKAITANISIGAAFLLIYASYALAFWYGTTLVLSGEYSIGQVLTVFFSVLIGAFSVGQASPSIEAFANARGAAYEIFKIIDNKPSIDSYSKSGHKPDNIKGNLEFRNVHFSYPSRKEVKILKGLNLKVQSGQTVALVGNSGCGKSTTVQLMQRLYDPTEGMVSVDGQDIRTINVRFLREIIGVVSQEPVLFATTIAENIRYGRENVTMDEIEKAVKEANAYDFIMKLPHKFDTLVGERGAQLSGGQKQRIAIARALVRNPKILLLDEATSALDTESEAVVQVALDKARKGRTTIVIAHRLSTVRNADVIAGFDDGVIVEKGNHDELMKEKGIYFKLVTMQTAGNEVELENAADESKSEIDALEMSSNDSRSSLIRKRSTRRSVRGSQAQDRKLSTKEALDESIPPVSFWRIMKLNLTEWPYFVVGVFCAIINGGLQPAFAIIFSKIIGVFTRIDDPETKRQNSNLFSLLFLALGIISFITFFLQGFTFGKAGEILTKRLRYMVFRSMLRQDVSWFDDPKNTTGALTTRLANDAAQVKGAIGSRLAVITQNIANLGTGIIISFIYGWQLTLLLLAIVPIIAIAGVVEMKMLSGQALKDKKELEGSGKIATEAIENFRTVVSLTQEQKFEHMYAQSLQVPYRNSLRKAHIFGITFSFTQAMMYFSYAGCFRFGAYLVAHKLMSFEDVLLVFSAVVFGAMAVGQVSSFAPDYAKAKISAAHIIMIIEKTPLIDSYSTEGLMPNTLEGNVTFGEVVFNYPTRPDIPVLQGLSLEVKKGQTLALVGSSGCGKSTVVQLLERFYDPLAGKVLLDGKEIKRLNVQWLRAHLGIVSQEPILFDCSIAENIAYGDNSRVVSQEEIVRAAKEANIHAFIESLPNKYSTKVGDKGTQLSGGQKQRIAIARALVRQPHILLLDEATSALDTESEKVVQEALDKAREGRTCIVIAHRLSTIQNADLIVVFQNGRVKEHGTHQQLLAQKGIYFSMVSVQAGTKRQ

| Compound | IC50 (A549/CDDP [1]) [µM] | IC50 (A549 [2]) [µM] | other results |
| --- | --- | --- | --- |
| Cc1nc(C)c(/C=C/C(=O)/C=C/c2cccc([N+](=O)[O-])c2)nc1C | 6.69 | 6.7 |  |
| Cc1nc(C)c(/C=C/C(=O)/C=C/c2ccccc2)nc1C | 11.9 | 12.3 |  |
| COc1cccc(/C=C/C(=O)/C=C/c2nc(C)c(C)nc2C)c1O | 2.19 | 2.85 | IC50 [3]: 5.01 µM; IC50 [4]: 5.71 µM; IC50 [5]: 17.6 µM; IC50 (Thioredoxin reductase [6]): 4.64 µM; IC50 (Thioredoxin reductase [7]): 4.73 µM; IC50 (Thioredoxin reductase [8]): 5.3 µM |
| Cc1nc(C)c(/C=C/C(=O)/C=C/c2ccc3ccccc3c2)nc1C | 11.8 | 7.1 |  |
| COc1ccc(/C=C/C(=O)/C=C/c2nc(C)c(C)nc2C)cc1OC | 2.44 | 3.79 | IC50 [3]: 4.36 µM; IC50 [4]: 5.42 µM; IC50 [5]: 16.2 µM; IC50 (Thioredoxin reductase [6]): 4.22 µM; IC50 (Thioredoxin reductase [7]): 4.17 µM; IC50 (Thioredoxin reductase [8]): 7.09 µM |
| Cc1nc(C)c(/C=C/C(=O)/C=C/c2ccc(F)cc2)nc1C | 7.44 | 5.9 |  |
| SODIUM ORTHOVANAD |  |  | Activity [9]: 790447 RLU |
| COc1ccccc1/C=C/C(=O)/C=C/c1nc(C)c(C)nc1C | 4.74 | 3.2 |  |
| Cc1nc(C)c(/C=C/C(=O)/C=C/c2ccc(C(F)(F)F)cc2)nc1C | 6.9 | 11.7 |  |
| COc1cccc(/C=C/C(=O)/C=C/c2nc(C)c(C)nc2C)c1 | 3.44 | 3.3 |  |
| Cc1nc(C)c(/C=C/C(=O)/C=C/c2ccccc2O)nc1C | 3.9 | 4.78 |  |
| COc1cc(/C=C/C(=O)CC(=O)/C=C/c2ccc(O)c(OC)c2)ccc1O [CURCUMIN] | 32.4 | 38.1 | Activity (A549 [10]): Active; Activity (A549/CDDP [11]): Active; IC50 (Thioredoxin reductase [6]): 39.42 µM; IC50 (Thioredoxin reductase [7]): 40.56 µM; IC50 (Thioredoxin reductase [8]): 41.42 µM |
| Cc1nc(C)c(C)nc1C [LIGUSTRAZINE] | > 200 | > 200 | Activity (A549 [10]): Active; Activity (A549/CDDP [11]): Active; IC50 (Thioredoxin reductase [6]): > 200 µM; IC50 (Thioredoxin reductase [7]): > 200 µM; IC50 (Thioredoxin reductase [8]): > 200 µM |
| Cc1nc(C)c(/C=C/C(=O)/C=C/c2ccc(Cl)cc2)nc1C | 7.49 | 15.8 |  |
| Cc1ccc(/C=C/C(=O)/C=C/c2nc(C)c(C)nc2C)cc1 | 3.99 | 4.3 |  |
| Cc1nc(C)c(/C=C/C(=O)/C=C/c2cccc(O)c2)nc1C | 3.7 | 4.3 |  |
| Cc1nc(C)c(/C=C/C(=O)/C=C/c2ccc(O)cc2)nc1C | 4.79 | 4.01 |  |
| COc1cc(/C=C/C(=O)/C=C/c2nc(C)c(C)nc2C)cc(OC)c1OC | 1 | 1.6 | IC50 [3]: 2.34 µM; IC50 [4]: 5.35 µM; IC50 [5]: 14.3 µM; IC50 (Thioredoxin reductase [6]): 1.98 µM; IC50 (Thioredoxin reductase [7]): 2.36 µM; IC50 (Thioredoxin reductase [8]): 3.06 µM |
| Cc1nc(C)c(/C=C/C(=O)/C=C/c2ccccc2[N+](=O)[O-])nc1C | 6.39 | 17.3 |  |
| COc1ccc(/C=C/C(=O)/C=C/c2nc(C)c(C)nc2C)cc1 | 3.61 | 3.5 |  |
| Cc1nc(C)c(/C=C/C(=O)/C=C/c2ccc3c(c2)OCO3)nc1C | 5.2 | 4.5 |  |
| COc1ccc(/C=C/C(=O)/C=C/c2nc(C)c(C)nc2C)c(OC)c1 | 2.85 | 3.07 | IC50 [3]: 5.91 µM; IC50 [4]: 6.32 µM; IC50 [5]: 20.8 µM; IC50 (Thioredoxin reductase [6]): 4.26 µM; IC50 (Thioredoxin reductase [7]): 4.12 µM; IC50 (Thioredoxin reductase [8]): 7.63 µM |
| Cc1nc(C)c(/C=C/C(=O)/C=C/c2ccc([N+](=O)[O-])cc2)nc1C | 7.9 | 9.6 |  |
| COc1ccc(CCN(C)CCCC(C#N)(c2ccc(OC)c(OC)c2)C(C)C)cc1OC (stereo not given) [VERAPAMIL] |  |  | Activity [9]: 641490 RLU |
